Experimental data as given in ChEMBL document CHEMBL4732164, “Structure-Based Design of Potent Selective Nanomolar Type-II Inhibitors of Glycogen Synthase Kinase-3β” (J Med Chem, 2021).
One block for each compound: values may come before it. Active and inactive are the calls of the source. The rule behind the calls is not given here.

Columns and labels:
SH-SY5Y = assay: Neuroprotective activity against OA-induced neuronal injury in human SH-SY5Y cells assessed as reduction in cell death at 0.1 to 10 uM pre-incubated for 1 hrs followed by OA addition measured after 24 hrs by MTT assay; assay type: functional, cell-based; conditions: dose 0.1-10 µM
In short: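 SH-SY5Y cells (DMEM, 10% FBS, 1% pen/strep, 37 °C, 5% CO2) seeded at 60,000/well and grown 48 h. Compound (0.1, 0.5, 1, 5, 10 μM) added 1 h before okadaic acid at 30 nM, then 24 h. Viability by MTT (0.5 mg/mL, ≥4 h), formazan in DMSO, A595, as % control. Mean ± SEM, three independent experiments.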

[1] = molecular target: T1, Glycogen synthase kinase-3 beta (Homo sapiens, UniProt P49841); assay: Inhibition of recombinant human GSK-3beta using phosphorylated polypeptide as substrate incubated for 30 mins in presence of ATP by kinase-glo luminescence assay
In short: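 Buffer is 50 mM HEPES pH 7.5, 1 mM EDTA, 1 mM EGTA, 15 mM magnesium acetate. Runs 30 min at 30 °C; luminescence read 10 min after reagent. Inhibition is relative to no-inhibitor maximal activity.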
Target sequence in this assay (P49841 whole entry): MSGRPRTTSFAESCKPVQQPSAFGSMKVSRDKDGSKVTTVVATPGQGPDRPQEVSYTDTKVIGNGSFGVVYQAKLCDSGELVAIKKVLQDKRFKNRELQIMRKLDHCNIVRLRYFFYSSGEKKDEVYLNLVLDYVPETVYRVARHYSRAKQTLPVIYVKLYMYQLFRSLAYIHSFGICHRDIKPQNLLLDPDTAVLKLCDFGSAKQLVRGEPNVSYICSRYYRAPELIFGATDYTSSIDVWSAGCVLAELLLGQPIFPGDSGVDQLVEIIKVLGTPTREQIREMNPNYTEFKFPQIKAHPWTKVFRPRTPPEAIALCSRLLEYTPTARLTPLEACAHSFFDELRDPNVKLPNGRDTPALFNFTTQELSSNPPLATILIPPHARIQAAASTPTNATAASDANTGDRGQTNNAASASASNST

[2] = molecular target: T1, Glycogen synthase kinase-3 beta; assay: Inhibition of recombinant human GSK-3beta at 50 uM using phosphorylated polypeptide as substrate incubated for 30 mins in presence of ATP by kinase-glo luminescence assay relative to control
In short: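 Kinase-Glo luminescence: 20 ng enzyme with test compound (DMSO ≤1% final), 25 μM substrate, 1 μM ATP. Buffer is 50 mM HEPES pH 7.5, 1 mM EDTA, 1 mM EGTA, 15 mM magnesium acetate. Runs 30 min at 30 °C; luminescence read 10 min after reagent. Inhibition is relative to no-inhibitor maximal activity.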
Target sequence in this assay (P49841 whole entry, looked up): as the sequence (P49841 whole entry) above

[3] = Inhibition of Ustilago maydis GSK-3beta using Ser/Thr 6 peptide as substrate preincubated for 60 mins followed by ATP and substrate addition and measured after 45 mins by Z'lyte assay; parameters: species or system Mycosarcoma maydis
[4] = molecular target: Glycogen synthase kinase-3 alpha (Homo sapiens) (UniProt P49840); assay: Inhibition of GSK3alpha (unknown origin) assessed as enzyme remaining activity at 5 uM relative to control
Glycogen synthase kinase-3 alpha (Homo sapiens), sequence (P49840 2-483 limits assumed): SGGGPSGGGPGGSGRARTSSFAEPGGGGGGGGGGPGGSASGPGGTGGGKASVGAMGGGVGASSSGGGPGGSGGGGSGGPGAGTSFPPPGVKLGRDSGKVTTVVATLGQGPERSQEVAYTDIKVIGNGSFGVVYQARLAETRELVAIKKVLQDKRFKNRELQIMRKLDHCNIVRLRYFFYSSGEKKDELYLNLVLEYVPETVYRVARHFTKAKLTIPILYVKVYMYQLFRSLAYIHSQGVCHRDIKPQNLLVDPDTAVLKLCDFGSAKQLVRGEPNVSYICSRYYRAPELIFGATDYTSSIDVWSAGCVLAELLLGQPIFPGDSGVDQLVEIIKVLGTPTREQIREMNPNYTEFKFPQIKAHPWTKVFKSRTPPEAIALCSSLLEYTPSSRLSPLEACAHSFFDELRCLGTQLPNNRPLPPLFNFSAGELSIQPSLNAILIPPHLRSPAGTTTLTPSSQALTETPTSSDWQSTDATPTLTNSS

[5] = molecular target: Mitogen-activated protein kinase 1 (Homo sapiens) (UniProt P28482); assay: Inhibition of ERK2 (unknown origin) assessed as enzyme remaining activity at 5 uM relative to control
Mitogen-activated protein kinase 1 (Homo sapiens), sequence (P28482 whole entry): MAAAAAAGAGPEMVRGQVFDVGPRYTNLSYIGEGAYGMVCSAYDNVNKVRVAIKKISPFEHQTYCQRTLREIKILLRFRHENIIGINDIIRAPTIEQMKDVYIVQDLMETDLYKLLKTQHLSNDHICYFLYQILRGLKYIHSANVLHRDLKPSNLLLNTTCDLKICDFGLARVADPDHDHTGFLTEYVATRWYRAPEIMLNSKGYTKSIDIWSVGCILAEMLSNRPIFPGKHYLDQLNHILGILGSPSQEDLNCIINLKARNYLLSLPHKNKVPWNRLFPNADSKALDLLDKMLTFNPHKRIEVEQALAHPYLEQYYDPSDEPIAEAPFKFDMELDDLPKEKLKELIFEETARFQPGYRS

[6] = molecular target: Mitogen-activated protein kinase 3 (Homo sapiens) (UniProt P27361); assay: Inhibition of ERK1 (unknown origin) assessed as enzyme remaining activity at 5 uM relative to control
Mitogen-activated protein kinase 3 (Homo sapiens), sequence (P27361 whole entry): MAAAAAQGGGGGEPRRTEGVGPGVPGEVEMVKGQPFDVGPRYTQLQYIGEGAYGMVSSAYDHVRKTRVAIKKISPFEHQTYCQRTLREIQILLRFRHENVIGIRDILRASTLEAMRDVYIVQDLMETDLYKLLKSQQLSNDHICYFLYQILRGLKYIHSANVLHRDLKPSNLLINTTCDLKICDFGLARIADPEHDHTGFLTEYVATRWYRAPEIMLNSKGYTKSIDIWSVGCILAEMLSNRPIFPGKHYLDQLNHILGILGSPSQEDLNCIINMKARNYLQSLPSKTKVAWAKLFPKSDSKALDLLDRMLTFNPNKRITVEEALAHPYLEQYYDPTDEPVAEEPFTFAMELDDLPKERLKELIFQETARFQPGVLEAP

[7] = molecular target: Protein kinase C alpha type (Homo sapiens) (UniProt P17252); assay: Inhibition of PKCalpha (unknown origin) assessed as enzyme remaining activity at 5 uM relative to control
[8] = molecular target: RAC-alpha serine/threonine-protein kinase (Homo sapiens) (UniProt P31749); assay: Inhibition of PKBalpha (unknown origin) assessed as enzyme remaining activity at 5 uM relative to control
RAC-alpha serine/threonine-protein kinase (Homo sapiens), sequence (P31749 whole entry): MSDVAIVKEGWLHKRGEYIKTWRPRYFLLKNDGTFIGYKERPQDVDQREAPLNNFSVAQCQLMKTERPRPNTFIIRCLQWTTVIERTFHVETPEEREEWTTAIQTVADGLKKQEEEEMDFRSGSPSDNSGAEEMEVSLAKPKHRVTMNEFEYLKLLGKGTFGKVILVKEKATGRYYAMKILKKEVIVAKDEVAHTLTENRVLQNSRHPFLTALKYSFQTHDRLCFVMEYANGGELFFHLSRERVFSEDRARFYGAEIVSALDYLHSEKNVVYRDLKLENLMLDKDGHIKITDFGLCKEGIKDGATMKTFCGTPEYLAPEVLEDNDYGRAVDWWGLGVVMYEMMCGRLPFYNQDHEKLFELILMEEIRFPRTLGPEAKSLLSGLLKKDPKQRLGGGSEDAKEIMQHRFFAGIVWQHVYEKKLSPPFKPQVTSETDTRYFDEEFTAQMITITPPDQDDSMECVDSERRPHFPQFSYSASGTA

[9] = molecular target: Cyclin-dependent kinase 9 (Homo sapiens) (UniProt P50750); assay: Inhibition of CDK9 (unknown origin) assessed as enzyme remaining activity at 5 uM relative to control
Cyclin-dependent kinase 9 (Homo sapiens), sequence (P50750 whole entry): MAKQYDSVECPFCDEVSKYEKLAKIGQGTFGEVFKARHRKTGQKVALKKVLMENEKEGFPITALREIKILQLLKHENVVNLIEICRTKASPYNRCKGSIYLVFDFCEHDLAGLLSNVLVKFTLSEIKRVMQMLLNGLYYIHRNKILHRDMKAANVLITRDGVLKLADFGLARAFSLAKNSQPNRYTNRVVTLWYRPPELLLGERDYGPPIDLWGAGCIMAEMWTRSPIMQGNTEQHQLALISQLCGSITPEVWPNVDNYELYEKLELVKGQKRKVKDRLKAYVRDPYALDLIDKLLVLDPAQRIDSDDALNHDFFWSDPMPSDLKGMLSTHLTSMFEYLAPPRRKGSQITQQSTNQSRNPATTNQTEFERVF

[10] = molecular target: Cyclin-dependent kinase 2 (Homo sapiens) (UniProt P24941); assay: Inhibition of CDK2 (unknown origin) assessed as enzyme remaining activity at 5 uM relative to control
[11] = molecular target: Cyclin-dependent kinase 5 (Homo sapiens) (UniProt Q00535); assay: Inhibition of CDK5 (unknown origin) assessed as enzyme remaining activity at 5 uM relative to control
Cyclin-dependent kinase 5 (Homo sapiens), sequence (Q00535 whole entry, looked up): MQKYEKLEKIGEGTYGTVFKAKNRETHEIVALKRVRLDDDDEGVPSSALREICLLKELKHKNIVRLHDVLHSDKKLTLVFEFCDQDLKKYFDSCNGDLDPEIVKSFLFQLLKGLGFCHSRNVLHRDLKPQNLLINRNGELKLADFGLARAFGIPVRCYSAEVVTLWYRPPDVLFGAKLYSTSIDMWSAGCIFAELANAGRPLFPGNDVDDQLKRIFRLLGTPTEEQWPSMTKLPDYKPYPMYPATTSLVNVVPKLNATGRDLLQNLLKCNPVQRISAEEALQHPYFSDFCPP

[12] = molecular target: Protein kinase C gamma type (Homo sapiens) (UniProt P05129); assay: Inhibition of PKCgamma (unknown origin) assessed as enzyme remaining activity at 5 uM relative to control
Homo sapiens = organism: Homo sapiens; assay: Inhibition of PKA (unknown origin) assessed as enzyme remaining activity at 5 uM relative to control

IC50 [1]: 0.421 µM
SMILES: COc1ccc(-c2ccnc(N[C@H]3CO[C@H]4[C@@H]3OC[C@@H]4NC(=O)Nc3cc(OC)cc(OC)c3)n2)cc1
Activity (SH-SY5Y): Active

IC50 [1]: 5.66 µM
SMILES: CN(C)c1ccc(-c2ccnc(N[C@H]3CO[C@H]4[C@@H]3OC[C@@H]4NC(=O)Nc3cccc(C(F)(F)F)c3)n2)cc1

IC50 [1]: > 50 µM | inhibition [2]: 42%
SMILES: O=C(Nc1cccc(C(F)(F)F)c1)N[C@H]1CO[C@H]2[C@@H]1OC[C@@H]2OC(=O)Nc1ccc(Oc2ccccc2)cc1

IC50 [1]: 0.56 µM
SMILES: COc1ccc(-c2ccnc(N[C@H]3CO[C@H]4[C@@H]3OC[C@@H]4NC(=O)Nc3ccccc3)n2)cc1
Activity (SH-SY5Y): Active

IC50 [1]: 27 µM
SMILES: COc1ccccc1-c1ccnc(N[C@H]2CO[C@H]3[C@@H]2OC[C@@H]3NC(=O)Nc2cccc(C(F)(F)F)c2)n1

IC50 [1]: 0.087 µM
SMILES: COc1ccc(-c2ccnc(N[C@H]3CO[C@H]4[C@@H]3OC[C@@H]4NC(=O)Nc3cccc(C#N)c3)n2)cc1
Activity (SH-SY5Y): Active

IC50 [1]: 2.7 µM
SMILES: O=C(Nc1ccccc1)N[C@H]1CO[C@H]2[C@@H]1OC[C@@H]2Nc1nccc(-c2cccs2)n1

IC50 [1]: 9.75 µM
SMILES: COc1ccc(-c2ccnc(N[C@H]3CO[C@H]4[C@@H]3OC[C@@H]4NC(=O)Nc3cccc(C(F)(F)F)c3)n2)cc1

IC50 [1]: 0.117 µM
SMILES: CCNC(=O)N[C@H]1CO[C@H]2[C@@H]1OC[C@@H]2Nc1nccc(-c2ccc(OC)cc2)n1
Activity (SH-SY5Y): Active

IC50 [1]: > 50 µM | inhibition [2]: 21%
SMILES: O=C(Nc1cccc2ccccc12)N[C@H]1CO[C@H]2[C@@H]1OC[C@H]2OC(=O)Nc1ccccc1

IC50 [1]: 4.04 µM
SMILES: O=C(Nc1cccc(C(F)(F)F)c1)N[C@H]1CO[C@H]2[C@@H]1OC[C@@H]2Nc1nccc(-c2cccs2)n1

Activity [4]: > 50% | Activity [5]: > 50% | Activity [6]: > 50% | Activity [7]: > 50% | IC50 [1]: 0.412 µM | Activity [8]: > 50% | Activity [9]: 33.8% | Activity [10]: > 50% | Activity [11]: > 50% | Activity [12]: > 50% | Activity (Homo sapiens): > 50%
SMILES: COc1ccc(-c2ccnc(N[C@H]3CO[C@H]4[C@@H]3OC[C@@H]4NC(=O)Nc3ccc(C(C)=O)cc3)n2)cc1
Activity (SH-SY5Y): Active

IC50 [1]: 11.9 µM
SMILES: O=C(Nc1cccc(C(F)(F)F)c1)N[C@H]1CO[C@H]2[C@@H]1OC[C@@H]2Nc1nccc(C2CCCC2)n1

IC50 [1]: 6.08 µM
SMILES: COc1ccccc1-c1ccnc(N[C@H]2CO[C@H]3[C@@H]2OC[C@@H]3NC(=O)Nc2cccc(C#N)c2)n1
Activity (SH-SY5Y): inactive

IC50 [1]: 2.08 µM
SMILES: N#Cc1cccc(NC(=O)N[C@H]2CO[C@H]3[C@@H]2OC[C@@H]3Nc2nccc(-c3cccc(F)c3)n2)c1
Activity (SH-SY5Y): Active

IC50 [1]: 2.95 µM
SMILES: O=C(Nc1cccc(C(F)(F)F)c1)N[C@H]1CO[C@H]2[C@@H]1OC[C@@H]2Nc1nccc(-c2ccco2)n1

IC50 [1]: 14 µM
SMILES: CC(C)(C)c1ccnc(N[C@H]2CO[C@H]3[C@@H]2OC[C@@H]3NC(=O)Nc2cccc(C(F)(F)F)c2)n1

IC50 [1]: 2.06 µM
SMILES: O=C(Nc1cccc(C(F)(F)F)c1)N[C@H]1CO[C@H]2[C@@H]1OC[C@@H]2Nc1nccc(-c2cccc(F)c2)n1
Activity (SH-SY5Y): Active

Second part, the compound before the results:

SMILES: Cc1cc2nc(CO[C@H]3CN(Cc4cccnc4)C[C@H]3F)[nH]c2cc1C
IC50 [1]: > 50 µM | inhibition [2]: 5%

SMILES: CCOC(=O)Cc1ccc(-n2nc(C(C)(C)C)cc2NC(=O)Nc2ccc(OCCN3CCOCC3)c3ccccc23)cc1
IC50 [3]: 1.8 µM

SMILES: COc1ccc(C(=O)N2C[C@@H](F)[C@@H](OCc3nc4cc(C(F)(F)F)ccc4[nH]3)C2)cc1
IC50 [1]: > 50 µM | inhibition [2]: 33%

SMILES: O=C(c1ccncc1)N1C[C@@H](F)[C@@H](OCc2nc3ccc(F)cc3[nH]2)C1
IC50 [1]: > 50 µM | inhibition [2]: 19%

SMILES: O=C(Nc1cccc(C(F)(F)F)c1)N[C@H]1CO[C@H]2[C@@H]1OC[C@H]2OC(=O)Nc1cccc2ccccc12
IC50 [1]: > 50 µM | inhibition [2]: 35%

SMILES: CNC(=O)c1cc(Oc2ccc(NC(=O)Nc3ccc(Cl)c(C(F)(F)F)c3)cc2)ccn1 [SORAFENIB]
IC50 [3]: 0.71 µM

SMILES: CSCC(=O)N1C[C@@H](NC(=O)Nc2cccc(SC)c2)C[C@H]1C(=O)N[C@H](Cc1c[nH]c2ccccc12)C(N)=O
IC50 [1]: > 50 µM | inhibition [2]: 5%

SMILES: CS(=O)(=O)c1ccc(CN2C[C@@H](F)[C@@H](OCc3nc4cc(C(F)(F)F)ccc4[nH]3)C2)cc1
IC50 [1]: > 50 µM | inhibition [2]: 19%

SMILES: O=C(O)CCCNC(=O)c1cc(Oc2ccc(NC(=O)Nc3ccc(Cl)c(C(F)(F)F)c3)cc2)ccn1
IC50 [3]: 0.154 µM

SMILES: CNC(=O)c1cc(Oc2ccc(NC(=O)Nc3cc(C(F)(F)F)c(Cl)cc3OCCCC(=O)O)cc2)ccn1
IC50 [3]: 0.057 µM

SMILES: O=C(Nc1cccc(C(F)(F)F)c1)N[C@H]1CO[C@H]2[C@@H]1OC[C@@H]2n1nnnc1-c1cccc(CN2CCCC2)c1
IC50 [1]: > 50 µM | inhibition [2]: 7%

SMILES: CC(C)=CC(=O)N1CC(NC(=O)Nc2ccc(F)cc2F)CC1C(=O)N[C@H](Cc1c[nH]c2ccccc12)C(N)=O (stereo partly specified)
IC50 [1]: > 50 µM | inhibition [2]: 5%

SMILES: Cc1ccc(-n2nc(C(C)(C)C)cc2NC(=O)Nc2ccc(OCCN3CCOCC3)c3ccccc23)cc1 [DORAMAPIMOD]
IC50 [3]: 1.06 µM

SMILES: O=C(Nc1cccc2ccccc12)O[C@@H]1CO[C@H]2[C@@H]1OC[C@@H]2NC(=S)Nc1ccc(Cl)cc1
IC50 [1]: > 50 µM | inhibition [2]: 39%

SMILES: O=C(c1cccnc1)N1C[C@@H](F)[C@@H](OCc2nc3cc(C(F)(F)F)ccc3[nH]2)C1
IC50 [1]: > 50 µM | inhibition [2]: 14%

SMILES: O=C(Nc1cccc(C(F)(F)F)c1)O[C@@H]1CO[C@H]2[C@@H]1OC[C@@H]2Nc1nccc(-c2ccc3c(c2)OCO3)n1
Activity (SH-SY5Y): inactive | IC50 [1]: 1.08 µM

SMILES: CC(C)(C)c1cc(NC(=O)Nc2ccc(Cl)cc2)n(-c2cccc(N)c2)n1
IC50 [3]: 7.8 µM

SMILES: CSc1cccc(NC(=O)NC2C[C@@H]3CCCN2CC3CN(C)c2ccccc2)c1 (stereo partly specified)
IC50 [1]: > 50 µM | inhibition [2]: 1%

SMILES: O=C(Nc1cccc(C(F)(F)F)c1)O[C@@H]1CO[C@H]2[C@@H]1OC[C@@H]2NC(=S)Nc1ccc(Cl)cc1
IC50 [1]: > 50 µM | inhibition [2]: 41%

SMILES: Cc1nn(-c2ccccc2[N+](=O)[O-])c(C)c1[C@@H]1C=C[C@@H](NC(=O)Nc2cccc(C#N)c2)C1
IC50 [1]: > 50 µM | inhibition [2]: 26%

SMILES: Cn1c(CO[C@H]2CN(Cc3c[nH]c4ccccc34)C[C@H]2F)nc2ccccc21
IC50 [1]: > 50 µM | inhibition [2]: 14%

SMILES: Cn1sc(=O)n(Cc2ccccc2)c1=O
Activity (SH-SY5Y): Active

SMILES: COc1ccc2nc(CO[C@H]3CN(Cc4ccnc5ccccc45)C[C@H]3F)[nH]c2c1
IC50 [1]: > 50 µM | inhibition [2]: 13%

SMILES: COC(=O)c1cccc(NC(=S)N[C@H]2CO[C@H]3[C@@H]2OC[C@H]3OC(=O)Nc2cccc(C(F)(F)F)c2)c1
IC50 [1]: > 50 µM | inhibition [2]: 21%

SMILES: CC(=O)Nc1ccc(CN2C[C@@H](F)[C@@H](OCc3nc4cc(C)c(C)cc4[nH]3)C2)cc1
IC50 [1]: > 50 µM | inhibition [2]: 2%

SMILES: CC(C)(C)c1cc(NC(=O)Nc2ccc(OCCN3CCOCC3)c3ccccc23)n(-c2cccc(N)c2)n1
IC50 [3]: 1.1 µM

SMILES: N#Cc1ccc(CN2C[C@@H](F)[C@@H](OCc3nc4cc(C(F)(F)F)ccc4[nH]3)C2)cc1
IC50 [1]: > 50 µM | inhibition [2]: 2%

SMILES: Cc1ccc(-n2nc(C(C)(C)C)cc2NC(=O)Nc2ccc(OCCN3CCOCC3)cc2)cc1
IC50 [3]: 10.3 µM

SMILES: Cn1cccc1C(=O)N1C[C@H](NC(=O)Nc2ccc(F)cc2F)C[C@@H]1C(=O)N[C@H](Cc1c[nH]c2ccccc12)C(N)=O
IC50 [1]: > 50 µM | inhibition [2]: 6%

SMILES: O=C(c1ccccc1)N1C[C@@H](F)[C@@H](OCc2nc3cc(C(F)(F)F)ccc3[nH]2)C1
IC50 [1]: > 50 µM | inhibition [2]: 7%

SMILES: COC(=O)c1ccc2c(c1)nc1n2[C@@H](CNC(=O)Nc2ccccc2)COC1
IC50 [1]: > 50 µM | inhibition [2]: 1%
